The list is not random: actives were taken first. Their share in the collection is about 2.3%.
TRPC4 inh – inhibitors of mouse TRPC4 channel, primary screen, Fluo4 calcium, HEK293 TRPC4beta/mu-opioid cells | Short transient receptor potential channel 4 (Mus musculus), Q9QUQ5 | DAMGO-evoked Fluo4 calcium flux; stronger effect = lower value | B-score at 10 µM | 300,000 compounds, 0.39% hits;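 active means B-score over 3 SD under the library average, no early fluorescence shift, positive overall ratio signal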
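Assay system: TRPC4beta/mu-opioid receptor HEK293 cell line; compound dosing: single concentration per test compound; detection: Fluo4 Ca2+ flux fluorescence; evaluation: per-well B score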
TRPC6 act – mouse TRPC6 channel activators, primary screen, cell-based, HEK293, membrane potential dye; Short transient receptor potential channel 6 (Mus musculus), Q61143; HEK293-TRPC6 membrane potential dye fluorescence; stronger effect = higher value; B-score at 10 µM; 310,000 compounds, 0.13% hits; AID 2550, 2010;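 active means B-score of the integrated fluorescence ratio above library mean plus 3 SD, and starting fluorescence ratio within library mean plus 5 SD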;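 further: higher score means more depolarization so channel activation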
Target sequence (Q61143 whole entry, looked up): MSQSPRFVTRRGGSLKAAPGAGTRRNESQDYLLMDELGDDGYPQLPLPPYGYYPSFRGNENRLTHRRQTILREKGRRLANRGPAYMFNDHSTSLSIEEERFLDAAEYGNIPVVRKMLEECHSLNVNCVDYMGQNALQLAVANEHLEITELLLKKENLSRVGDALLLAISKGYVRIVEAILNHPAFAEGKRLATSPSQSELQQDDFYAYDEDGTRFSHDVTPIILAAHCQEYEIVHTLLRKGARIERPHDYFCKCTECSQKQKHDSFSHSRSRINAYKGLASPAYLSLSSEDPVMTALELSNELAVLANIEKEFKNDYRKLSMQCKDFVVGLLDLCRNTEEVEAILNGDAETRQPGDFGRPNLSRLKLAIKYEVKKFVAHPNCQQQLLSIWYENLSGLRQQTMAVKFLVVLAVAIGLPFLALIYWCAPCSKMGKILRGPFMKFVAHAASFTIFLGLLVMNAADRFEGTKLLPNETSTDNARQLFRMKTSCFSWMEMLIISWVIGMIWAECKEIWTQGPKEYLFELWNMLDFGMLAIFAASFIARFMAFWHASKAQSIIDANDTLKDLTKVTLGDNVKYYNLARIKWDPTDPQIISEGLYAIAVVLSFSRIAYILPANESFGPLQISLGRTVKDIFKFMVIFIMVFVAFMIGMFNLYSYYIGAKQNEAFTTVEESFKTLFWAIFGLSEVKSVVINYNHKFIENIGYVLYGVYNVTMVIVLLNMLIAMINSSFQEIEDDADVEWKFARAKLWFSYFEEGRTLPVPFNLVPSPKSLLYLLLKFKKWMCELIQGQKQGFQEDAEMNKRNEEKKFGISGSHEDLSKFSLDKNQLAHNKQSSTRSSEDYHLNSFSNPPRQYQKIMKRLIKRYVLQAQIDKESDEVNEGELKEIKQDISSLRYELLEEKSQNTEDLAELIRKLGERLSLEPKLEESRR
TRPC6 inhibitor – mouse TRPC6 channel inhibitors, primary screen, cell-based, HEK293, membrane potential dye | 310,000 compounds, 1.1% hits | B-score at 10 µM | ACh-evoked depolarization; stronger effect = lower value;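 active means B-score under library mean minus 3 SD, initial fluorescence not abnormally high, positive integrated signal ratio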;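 further: B-score derived from integrated fluorescence ratio over the kinetic read; more negative B-score means stronger inhibition of depolarization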
TRPC4 potent – positive allosteric modulators of TRPC4, primary screen, cell-based, mouse TRPC4beta, HEK293 mu-opioid, Fluo-4 calcium; B-score at 10 µM; DAMGO EC20, Fluo-4 Ca2+ flux; stronger effect = higher value; 310,000 compounds, 0.42% hits;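 active means B-score of calcium response area above 5 SD of library B-scores, with initial fluorescence ratio within 5 SD of library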;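 further: B-score of integrated fluorescence ratio over time as area under calcium response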
TRPC4 act – activators of mouse TRPC4 channel, primary screen, Fluo4 calcium, HEK293 TRPC4beta/mu-opioid cells | Fluo4 calcium fluorescence; stronger effect = higher value | B-score at 10 µM | 310,000 compounds, 0.49% hits | AID 2237, 2010;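 active means B-score above 5 SD of library B-scores, and initial fluorescence ratio not above library mean plus 5 SD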;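 further: positive B-score marks a calcium rise read as TRPC4 activation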
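Assay system – TRPC4beta and mu-opioid receptor HEK293 stable cells · Measured by – Fluo4 fluorescence, kinetic · Schedule – dye loading 45 min room temperature, 110 s kinetic read · Read-out – B-scored integrated calcium fluorescence ratio · Controls – buffer and maximal DAMGO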
TRPC4 spec 2 – second selectivity test of TRPC6 inhibitors: effect on mouse TRPC4 | inhibition, % at 10 µM | HEK293 TRPC4/MOR, membrane potential dye fluorescence; channel activated by saturating DAMGO dose | 920 compounds, 42% hits | shares compounds with TRPC6 inhibitor | AID 2776;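 active means compounds whose fluorescence signal differed from control wells by over 3 SD, either direction, in both duplicate plates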
TRPC4 spec – mouse TRPC4 modulation by TRPC6 hits, confirmation, selectivity assay for TRPC6 inhibitor project, cell-based, HEK293 TRPC4/mu-opioid, membrane potential dye; membrane potential fluorescence; 920 compounds, 61% hits; activity change, negative = inhibition, % at 10 µM; shares compounds with TRPC6 inhibitor;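 active means rise or fall in signal beyond 3 SD of buffer-only wells in both replicate plates, either sign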;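 further: integrated kinetic ratio of fluorescence range over baseline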
HEK293 MPD ctr 2-1 – nonspecific membrane potential effects, parental HEK293, confirmation, counter-screen for TRPC6 inhibitor project, cell-based, second counter screen; shares compounds with TRPC6 inhibitor; signal change vs control, % at 10 µM; 920 compounds, 31% hits; parental HEK293 membrane potential dye fluorescence; maximal acetylcholine challenge after compound addition;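 active means membrane potential signal moving either way by over 3 SD of the maximum-effect control, in both duplicate plates, meaning non-specific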
HEK293 MPD ctr-1 – membrane potential modulation in parental HEK293, confirmation, counter-screen for TRPC6 inhibitor project, cell-based; 920 compounds, 60% hits; shares compounds with TRPC6 inhibitor; parental HEK293 membrane potential dye fluorescence; membrane potential signal change, % at 10 µM; AID 2780, 2010;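 active means membrane potential signal shifting up or down by more than 3 SD of buffer-only wells, on both duplicate plates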
HEK293 MPD ctr-2 – parental HEK293 membrane potential modulation, confirmation, counter-screen for TRPC6 modulator project, cell-based; AID 488924, 2010; 2,400 compounds, 51% hits; membrane potential signal change, % at 10 µM; membrane potential dye fluorescence; shares compounds with TRPC6 inhibitor;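 active means membrane potential signal moves up or down beyond 5 SD from buffer-only wells, on both duplicate plates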
HEK293 MPD ctr 2-2 – parental HEK293 nonspecific activity of TRPC6 modulators, second screen. shares compounds with TRPC6 inhibitor. membrane potential dye fluorescence; after compound, maximal acetylcholine stimulation. inhibition, % at 10 µM. 2,400 compounds, 14% hits;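 active means membrane potential signal drops by more than 5 SD from the mean control signal, in both duplicate plates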;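 further: plate controls were acetylcholine ECmax control wells for no effect and buffer only wells for full effect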
TRPC4/MOR mod – TRPC4 modulation by TRPC6 hit compounds, confirmation, selectivity assay for TRPC6 modulator project, cell-based, HEK293 TRPC4/mu-opioid, membrane potential dye, mouse; AID 488927, 2010; 2,400 compounds, 69% hits; shares compounds with TRPC6 inhibitor; membrane potential fluorescence; percent change from control (negative = decrease, positive = increase), % at 10 µM;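 active means membrane potential signal moved up or down beyond 5 SD of buffer control wells, in both duplicate plates, actives on both sides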;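 further: plate controls were assay buffer wells for no effect and DAMGO maximal-effect wells for full effect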
TRPC4/MOR inh 2 – second selectivity test of TRPC6 modulators against mouse TRPC4; HEK293 TRPC4/mu-opioid, membrane potential dye fluorescence; stimulated with maximal-effect DAMGO; AID 488928; shares compounds with TRPC6 inhibitor; inhibition, % at 10 µM; 2,400 compounds, 55% hits;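 active means drop in membrane potential signal beyond 5 SD of the control wells in both duplicate plates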;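 further: TRPC4 counter screen for TRPC6 hits run under conditions tuned for TRPC6 not TRPC4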
TRPC6 inh conf – mouse TRPC6 channel inhibitors, confirmation, HEK293 cells, membrane potential dye, duplicate. shares compounds with TRPC6 inhibitor. 3,300 compounds, 43% hits. inhibition, % at 10 µM. ACh-evoked depolarization;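 active means fluorescence ratio falls more than 5 SD below the full-stimulation control mean, in both duplicate runs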;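 further: integrated fluorescence ratio of peak minus minimum over baseline after agonist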
TRPC6 act conf – mouse TRPC6 channel activators, confirmation, HEK293 cells, membrane potential dye, duplicate; shares compounds with TRPC6 inhibitor; 2,800 compounds, 11% hits; HEK293-TRPC6 membrane potential dye fluorescence, FDSS; AID 488961, 2010; activation, % at 10 µM;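 active means ratio signal rise beyond 5 SD above unstimulated control wells' mean, seen in both duplicate runs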;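 further: plate controls were buffer EC0 wells for no effect and acetylcholine ECmax response for full effect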
The depositor's hits bear a star; i = inactive; nt = no result given; + = active, no number.

SMILES	TRPC4 inh	TRPC6 act	TRPC6 inhibitor	TRPC4 potent	TRPC4 act	HEK293 MPD ctr-2	HEK293 MPD ctr 2-2	TRPC4/MOR mod	TRPC4/MOR inh 2	TRPC6 inh conf	TRPC6 act conf	others
CCN(CC)c1ccc(N=C2C(=O)Nc3ccccc32)cc1	i	i	-7.53*	i	i	-261.0%*	i	-40.5%*	89.0%*	76.0%*	i
COc1cccc2sc3ccc(C#CC4(N)CCCCC4)cc3c(=O)c12	i	i	-9.23*	i	i	nt	nt	nt	nt	57.0%*	i	TRPC4 spec 2=59.0%*;TRPC4 spec=-14.6%*;HEK293 MPD ctr 2-1=i;HEK293 MPD ctr-1=-228.0%*
CC(C)C[C@H](NC(=O)[C@@H]1Cc2ccccc2CN1)C(=O)Nc1ccc(C(C)C)cc1	i	i	-5.21*	i	i	i	i	-12.0%*	68.0%*	i	i
CCCCN1C=CC(=C2N=c3cccc([N+](=O)[O-])c3=N2)C=C1	i	i	-5.61*	i	i	-132.5%*	78.0%*	-20.0%*	49.0%*	58.5%*	i
CC(C)(C)c1ccc(OCCNCc2ccccc2)cc1	i	i	i	i	i	nt	nt	nt	nt	nt	nt
COc1ccc(N2CCN(S(=O)(=O)CCNC(=O)COc3ccc(Cl)cc3)CC2)cc1	i	i	i	i	i	nt	nt	nt	nt	nt	nt
CCCn1c2ccccc2c2nnc(SCCN3CCOCC3)nc21	i	i	i	i	i	nt	nt	nt	nt	nt	nt
Cc1ccc(S(=O)(=O)N2CCOCC2)cc1C(=O)N1CCN(S(=O)(=O)c2cccs2)CC1	i	i	i	i	i	nt	nt	nt	nt	nt	nt
CCn1c(=N)n(CC(O)c2ccccc2)c2ccccc21 (stereo not drawn)	i	i	i	i	i	nt	nt	nt	nt	nt	nt
Cc1ccc(-n2ncc(C(=O)Nc3cc(Cl)ccc3Cl)c2C2CCNCC2)cc1	i	i	i	i	i	nt	nt	nt	nt	nt	nt
COc1ccc(N2CC(C(=O)N[C@@H](CC(C)C)C(=O)NC3CCCC3)CC2=O)cc1 (stereo partly drawn)	i	i	i	i	i	nt	nt	nt	nt	nt	nt
Cc1ccc2c(nc3s/c(=C\c4ccc(-c5ccccc5C(=O)O)o4)c(=O)n32)c1C	-8*	77.5*	i	i	189*	+	i	408.5%*	i	i	592.5%*
CCN(c1ccccc1)S(=O)(=O)c1ccc(C(=O)N2CC(C)CC(C)C2)cc1 (stereo not drawn)	i	i	i	i	i	nt	nt	nt	nt	nt	nt
CCN(CC)c1ccc(C(=O)N/N=C(\C)c2ccc(O)cc2)cc1	i	i	i	i	i	nt	nt	nt	nt	nt	nt
Cc1c(CN(C)C)c2c(n1Cc1ccccc1)C(=O)c1ccccc1-2	-6*	i	-7*	i	i	-173.5%*	i	-33.0%*	78.5%*	44.0%*	i
COc1ccc(-c2nc3n(c2C)Cc2ccccc2-3)cc1	i	i	-6.17*	i	i	-69.5%*	i	-14.5%*	52.0%*	i	i
CN1CCN(S(=O)(=O)c2ccc(NC(=O)c3cccc(S(=O)(=O)N4CCCC4)c3)cc2)CC1	i	i	-5.46*	i	i	i	i	i	i	i	i
N#CC1=C(N)Oc2cc(N)ccc2C1c1ccc(F)cc1F (stereo not drawn)	i	38.6*	i	i	64*	121.0%*	i	i	i	i	27.0%*
O=C(c1ccccc1)c1ccc(C(=O)N2CCCC(C(F)(F)F)C2)cc1 (stereo not drawn)	i	i	i	i	i	nt	nt	nt	nt	nt	nt
O=CN1Cc2ccccc2-c2ccccc2C1	i	i	i	i	i	nt	nt	nt	nt	nt	nt
c1ccc(CNc2c3ccccc3nc3ccccc23)cc1	-7*	i	-7.78*	i	i	nt	nt	nt	nt	i	i	TRPC4 spec 2=59.5%*;TRPC4 spec=-23.2%*;HEK293 MPD ctr 2-1=45.0%*;HEK293 MPD ctr-1=-449.5%*
CCCn1ncc(CN2CCCC(C(=O)c3cccc(OC(C)C)c3)C2)c1C (stereo not drawn)	i	i	-5.34*	i	i	118.5%*	i	24.0%*	40.5%*	50.5%*	nt
CCN1C(=O)CC(NC2CCN(C(=O)c3ccc(F)cc3)CC2)C1=O (stereo not drawn)	i	i	i	i	i	nt	nt	nt	nt	nt	nt
O=C(COc1ccccc1F)N1CCN(S(=O)(=O)/C=C/c2ccccc2)CC1	i	i	i	i	i	nt	nt	nt	nt	nt	nt
